# From PubChem
# Efflux pump inh = blocks antifungal efflux pumps in multiplex yeast assay | S. cerevisiae Candida pump triplex, Nile Red efflux | inhibition, % at 10 µM | hit rate 0.44% among 330,000;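 active means plate passing quality check with inhibition over a set limit, or well fluorescence over plate mean plus 4 SD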;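 further: Nile Red retained in pooled yeast measured as flow cytometry median fluorescence; 0% = buffer negative control and 100% = Enniatin B positive control; higher means more Nile Red kept so more efflux inhibition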
# H9c2 TAG inh = triacylglycerol accumulation inhibition; H9c2 cells, Nile Red lipid (TAG) fluorescence; cells loaded with 200 µM oleic acid; inhibition, % at 12.5 µM; hit rate 0.66% among 230,000; AID 651582;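 active means pattern-corrected inhibition of lipid staining of at least 50% with the nuclear-stain viability signal not falling by more than 50%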;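 further: 0% = DMSO wells and 100% = triacsin C control wells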
# SMARCA2 activ = SMARCA2 function activation, primary screen | MG213 cells, MMTV-luciferase reporter, dexamethasone, overnight | activation, % at 9.1 µM | hit rate 1% among 370,000; in the data active means activation above about 7.8%;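 further: 0% = vehicle wells and 100% = reference activator wells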
# AHR activator = activators of human aryl hydrocarbon receptor. P35869. AHR-responsive luciferase reporter cells, luminescence. activation, % at 5 µM. hit rate 2.5% among 320,000; in the data active means activation above about 47%;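 further: 0% = vehicle wells and 100% = reference agonist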
# Target sequence (P35869 whole entry, looked up): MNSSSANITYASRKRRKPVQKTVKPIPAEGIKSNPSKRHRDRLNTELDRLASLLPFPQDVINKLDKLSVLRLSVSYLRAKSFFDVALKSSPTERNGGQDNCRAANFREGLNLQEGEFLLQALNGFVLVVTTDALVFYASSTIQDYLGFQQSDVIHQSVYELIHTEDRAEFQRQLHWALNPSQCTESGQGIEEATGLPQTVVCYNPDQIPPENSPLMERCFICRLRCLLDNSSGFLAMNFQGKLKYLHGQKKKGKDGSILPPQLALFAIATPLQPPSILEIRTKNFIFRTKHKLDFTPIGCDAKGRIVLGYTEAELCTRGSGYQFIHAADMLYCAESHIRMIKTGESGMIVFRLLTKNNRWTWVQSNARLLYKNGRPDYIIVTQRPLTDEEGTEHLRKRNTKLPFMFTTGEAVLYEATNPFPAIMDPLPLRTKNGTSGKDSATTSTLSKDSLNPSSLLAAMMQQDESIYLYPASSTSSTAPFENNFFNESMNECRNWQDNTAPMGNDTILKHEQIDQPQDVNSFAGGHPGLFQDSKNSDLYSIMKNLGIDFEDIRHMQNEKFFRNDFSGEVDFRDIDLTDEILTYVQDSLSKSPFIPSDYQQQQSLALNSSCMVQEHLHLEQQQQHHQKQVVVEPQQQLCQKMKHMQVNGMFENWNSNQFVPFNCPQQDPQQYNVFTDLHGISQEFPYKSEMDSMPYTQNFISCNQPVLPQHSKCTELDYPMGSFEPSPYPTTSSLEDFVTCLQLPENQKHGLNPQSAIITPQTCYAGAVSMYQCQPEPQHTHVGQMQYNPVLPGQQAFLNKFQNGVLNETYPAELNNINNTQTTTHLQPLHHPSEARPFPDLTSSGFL
# Tb MetRS inh = Trypanosoma brucei MetRS inhibition | purified T. brucei MetRS, ATP depletion, Kinase-Glo luminescence | inhibition, % at 11.9 µM | hit rate 0.4% among 360,000 | AID 624268;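 active means inhibition above a per-plate cutoff of the control wells' mean inhibition plus 3 SD, cut at about 5.5% in these data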;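 further: 0% = DMSO wells median and 100% = median of wells with control inhibitor compound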
#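 Assay system: T. brucei methionyl-tRNA synthetase, purified | Medium: HEPES buffer with MgCl2, KCl, DTT, spermine, BSA, pyrophosphatase | Compound: 11.9 µM single point | Incubation: 15 min enzyme-compound preincubation, 2 h reaction, 10 min detection, 25 °C | Measured by: Kinase-Glo luciferase luminescence reporting remaining unconsumed ATP | Measure: % inhibition normalized to control-well medians | Replication: Singlicate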
# AHR act confirm = confirmation of human aryl hydrocarbon receptor activators; shares compounds with AHR activator; activation, % at 9 µM; human cells, AHR-responsive luciferase reporter, luminescence; AID 2845; hit rate 87% among 2,300; in the data active means activation above about 49%;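 further: HepG2 hepatoma cells carrying a DRE-driven firefly luciferase reporter; 0% = vehicle wells and 100% = reference agonist wells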
# PXR act counter = activates human PXR in AHR activator counter-screen | AID 434939 | hit rate 88% among 2,300 | cell-based PXR reporter, luciferase luminescence | activation, % at 11.6 µM | shares compounds with AHR activator; in the data active means activation above about 11%;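 further: human hepatoma DPX-2 cells expressing full-length human PXR; 0% = DMSO and 100% = reference agonist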
# An asterisk follows results filed as active; / = no result shown. Hits are enriched below; roughly 4.1% of the tested compounds scored in any of these assays.
SMILES,Efflux pump inh,H9c2 TAG inh,SMARCA2 activ,AHR activator,Tb MetRS inh,AHR act confirm,PXR act counter
COc1ccc(S(=O)(=O)N2CCCc3nc(-c4ccc(Br)cc4)ccc32)cc1,/,/,-3.6,/,/,/,/
COc1ccc(CN(C)CC#Cc2ccccc2)c(OC)c1,/,/,-3.9,/,/,/,/
Cc1c(-c2ccccn2)c(=O)[nH]n1-c1ccc(F)cc1,0.0,3.8,1.1,90.7*,1.1,77.2*,11.0*
Cn1cc(/C=C2\SC(=S)N(N3CCOCC3)C2=O)c2ccccc21,0.4,-2.9,-3.9,107.5*,-1.1,5.7,5.9
O=C(NC(=S)Nc1ccccc1O)c1ccccc1Cl,-0.2,-10.5,2.9,89.0*,-0.5,127.5*,20.9*
COc1ccccc1C(=O)Nc1cccc(SC)c1,0.0,18.9,1.9,83.4*,-0.3,85.4*,22.5*
O=S1(=O)c2c(NCc3ccco3)cccc2Oc2ccccc2CN1Cc1cn(Cc2ccc(Cl)cc2)nn1,/,/,-3.2,/,/,/,/
Cc1cccc(-c2cccc3c4c([nH]c23)[C@@H]2C[C@H](N(C)C(=O)c3ccco3)[C@H]([C@H](C)O)C(=O)N2CC4)c1,/,/,-5.9,/,/,/,/
Oc1c(Br)cc(C2N=C(c3ccccc3)NO2)cc1Br (stereo unspecified),0.0,-10.1,0.1,94.4*,-1.5,91.9*,17.6*
COc1cccc(C(=O)n2ccc3ccc(-c4ccc5ccn(Cc6ccccc6)c5c4)cc32)c1,/,/,-1.7,/,/,/,/
Cc1ccccc1-c1nc(-c2ccc(Br)o2)no1,0.0,/,6.5,102.0*,0.1,127.0*,49.0*
O=C(/C=C/Nc1ccc(Br)cc1F)c1ccco1,0.7,-3.9,2.4,45.7,0.2,/,/
Cc1ccc(C(=O)Nc2ccc3c(c2)OCO3)cc1Cl,0.0,-3.5,2.6,93.7*,-0.1,118.0*,38.0*
COC(=O)[C@]12C=CCN1[C@@H](c1ccc(C(F)(F)F)cc1)c1c(c3ccccc3n1S(=O)(=O)c1ccc(C)cc1)C2,/,/,-6.3,/,/,/,/
C=CCNc1nc(N)c([N+](=O)[O-])c(Nc2ccccc2OC)n1,0.1,/,-1.9,116.2*,-1.2,123.0*,21.0*
Cc1ccc(-n2c(C)nc3oc4ccccc4c(=O)c3c2=O)cc1,-0.1,-0.3,2.7,91.0*,0.1,99.2*,11.1*
CCOC(=O)C(C)Sc1nc(-c2cccs2)ccc1C#N (stereo unspecified),-0.1,/,-3.6,9.9,-0.3,/,/
COc1cccc(-c2nn(-c3ccccc3)cc2CO)c1,-0.1,-26.7,6.6,0.6,0.1,/,/
Cc1cccn2cc(-c3ccccc3)nc12,0.0,4.8,2.6,38.4,-3.0,/,/
Cc1cc(Cl)c2oc(C(=O)NCCN3CCCCC3CO)c(C)c2c1 (stereo unspecified),0.0,-13.9,-1.0,5.5,-0.2,/,/
C=C1C(=O)O[C@@H]2C[C@@H](C)[C@@H]3C=CC(=O)[C@@]3(C)[C@@H](OC(C)=O)[C@H]12,-0.1,/,-8.7,81.0*,/,-13.6,283.4*
Cc1ccc(N2CCN(/N=C\c3cccnc3)CC2)cc1,/,/,-2.4,/,/,/,/
CC(=O)OC12CCCN(C1)/C(=C/c1ccccc1)C2 (stereo unspecified),/,/,-2.3,/,/,/,/
COc1ccc(Cl)cc1C(=O)Nc1ccc2c(c1)OCO2,0.5,-2.3,0.9,91.9*,0.1,104.9*,81.1*
Fc1ccccc1CNc1nc(-c2cccnc2)nc2ccccc12,0.0,/,2.9,84.5*,0.3,23.6,102.7*
SMILES,Efflux pump inh,H9c2 TAG inh,SMARCA2 activ,AHR activator,Tb MetRS inh,AHR act confirm,PXR act counter
COc1cc(OC)c2c(O)c3c(=O)cc(C)oc3c(-c3c(OC)cc4cc5c(c(O)c4c3O)C(=O)CC(C)(O)O5)c2c1 (stereo unspecified),/,/,2.3,/,/,/,/
Clc1ccc(COc2ccccc2-c2ccnc3ncnn23)cc1,0.2,6.7,3.2,87.3*,-0.6,52.1*,65.2*
COc1ccc(C(=O)OCCN(C)C2CN(Cc3cn(Cc4ccccc4Cl)nn3)S(=O)(=O)C2)cc1OC (stereo unspecified),/,/,-1.2,/,/,/,/
Cc1cccc(-c2nnc(SCc3cccc4ccccc34)n2-c2ccc(Cl)cc2)c1,/,/,-7.4,/,/,/,/
CCN(CC)S(=O)(=O)c1cccc(C(=O)OCC(=O)Nc2ccc3c(c2)c2ccccc2n3CC)c1,-1.8,/,-2.3,83.1*,-1.1,80.3*,32.8*
COc1ccc(-c2cc(NC(=O)Cc3c(C)[nH]c4ccccc34)ccc2Nc2cccnc2)cc1F,/,/,-0.6,/,/,/,/
N#Cc1ccc(NCCCN2CCC(C(O)(c3ccccc3)c3ccccc3)CC2)cc1,/,/,1.6,/,/,/,/
O=C(c1cc2cc(F)ccc2[nH]1)N1CCc2ccccc2C1,0.1,/,-0.9,82.1*,-0.1,110.1*,46.5*
Cc1ccc(-c2[nH]c(-c3ccccc3)nc2SCC(=O)NCC2CCCO2)cc1 (stereo unspecified),0.2,-5.0,-5.4,92.6*,0.2,90.8*,110.3*
CCCCNC(=O)C[C@H]1C[C@@]2(C(=O)OC)C(=C[C@H](C(C)C)O[C@@H]2C2CC2)N(CCC2=CCCCC2)C1=O,/,/,5.2,/,/,/,/
O=C(N/N=C/c1ccc2c(c1)OCO2)c1ccc2c(c1)OCO2,-0.5,-9.3,1.8,115.3*,-0.3,93.3*,25.4*
Cc1ccccc1C(=O)NC(=S)Nc1ccc2[nH]c(=O)[nH]c2c1,0.0,2.6,-0.3,6.3,-0.1,/,/
COc1cc2c(cc1NC(=O)CSc1ccccn1)oc1ccccc12,-0.2,/,3.5,105.2*,-0.7,91.2*,16.1*
CCOC(=O)[C@@]12CCC3=C1N(CCC3)C(=O)[C@H](CC(=O)NCc1cccc(C(F)(F)F)c1)C2,/,/,-2.8,/,/,/,/
C[C@@H]1COc2cc(Br)ccc2S(=O)(=O)N1Cc1cn(Cc2ccccc2)nn1,/,/,-1.1,/,/,/,/
CCCCCCCCN1C(=O)[C@@H](CC(=O)NCc2cccc3ccccc23)C[C@@]2(C(=O)OC)C1=C[C@H](C(C)(C)C)O[C@@H]2C,/,/,-2.1,/,/,/,/
COc1ccc(C)cc1NC(=O)c1ccc2c(c1)OCO2,0.0,12.6,-0.8,104.0*,-0.9,116.0*,26.2*
CCCC(=O)N1CCC[C@]2(CC[C@H](CCC(=O)OCC)O2)C1,/,/,1.0,/,/,/,/
COC(=O)[C@]12C[C@H](CC(=O)NCc3cccc(C(F)(F)F)c3)C(=O)N(Cc3ccc(Cl)cc3Cl)C1=C[C@H](C(C)(C)C)O[C@@H]2C,/,/,-1.8,/,/,/,/
O[C@H](COc1cccc(Br)c1)CN1CCC(C(O)(c2ccccc2)c2ccccc2)CC1,/,/,-5.8,/,/,/,/
CCCCn1nnnc1SCC(=O)Nc1ccc2c(c1)OCO2,0.0,2.1,-3.8,90.2*,-0.5,82.1*,30.1*
Cc1ccc(CN2CC[C@H]3C=CCc4cccc(c43)C2)cc1,0.0,-46.1,0.6,2.3,0.7,/,/
c1csc(C2Nc3ccccc3-c3nc4ccccc4n32)c1 (stereo unspecified),0.1,/,0.8,132.6*,-0.5,23.4,111.8*
CCC(=O)N1CCC2(CC1)Oc1ccc(F)cc1C(=O)C21CC(c2ccc(Cl)cc2)=NO1 (stereo unspecified),0.2,/,-0.4,4.0,-0.1,/,/
Cc1cc(C)n(-c2nc3ccccc3c(=O)n2OCC(=O)OCc2ccccc2)n1,/,-10.3,0.8,/,0.9,/,/
Cc1ccc2[nH]c(O)c(N=NC(=O)C(C)n3cnc4ccccc4c3=O)c2c1 (stereo unspecified),0.0,5.8,2.2,88.2*,-1.0,69.2*,45.8*
